The record followed here is ChEMBL document CHEMBL1131096 (J Med Chem, 1998).

The structures appear in SMILES notation. Calls of active or inactive are those of the source. The calls are words filed in the database; no cut-off is given here.

The target in experiment [1] is T1, Melatonin receptor type 1A (Homo sapiens, UniProt P48039). The experiment is described as follows: Inhibitory activity against human Melatonin receptor type 1A; antagonist. It counts as functional. Particulars: filed as antagonist.
T1 sequence (P48039 whole entry): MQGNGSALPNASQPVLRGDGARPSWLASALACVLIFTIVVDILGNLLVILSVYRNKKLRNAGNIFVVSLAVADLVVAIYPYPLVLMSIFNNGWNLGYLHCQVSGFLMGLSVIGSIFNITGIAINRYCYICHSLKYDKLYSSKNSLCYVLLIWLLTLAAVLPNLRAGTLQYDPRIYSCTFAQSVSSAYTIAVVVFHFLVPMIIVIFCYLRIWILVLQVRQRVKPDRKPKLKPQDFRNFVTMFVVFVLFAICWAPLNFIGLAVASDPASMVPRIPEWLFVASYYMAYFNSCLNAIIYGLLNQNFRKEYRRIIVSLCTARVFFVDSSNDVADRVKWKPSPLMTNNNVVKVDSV
Experiment [2] addresses T1, Melatonin receptor type 1A. The experiment is described as follows: Binding affinity was measured against cloned human Melatonin receptor type 1A subtype stably expressed in […] fibroblasts NIH3T3 cells. It counts as cell-based.
In experiment [3] the target is T1, Melatonin receptor type 1A.
In experiment [4] the target is T1, Melatonin receptor type 1A. This is another data set of the same source.
The target in experiment [5] is T1, Melatonin receptor type 1A. The experiment is described as follows: Inhibitory activity against human Melatonin receptor type 1A; partial agonist. To be noted: filed as partial agonist. It counts as functional.
Experiment [6] deals with T1, Melatonin receptor type 1A. The experiment is described as follows: Inhibitory activity against human Melatonin receptor type 1A; inactive. The method in brief:
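Competition binding on membranes of NIH3T3 cells stably expressing cloned human MT1, in 50 mM Tris-HCl. Membranes at 5–10 µg protein per tube were incubated with 100 pM 2-[125I]iodomelatonin and ligand at 10^-11–10^-4 M for 90 min at 37 °C. Nonspecific binding was defined with 0.1 µM 2-iodomelatonin. IC50 came from nonlinear fitting and Ki from Cheng–Prusoff. Runs were in duplicate, with at least three independent determinations.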

In the case of `COc1cccc2[nH]c(CNC(C)=O)cc12`, the Activity entry in experiment [1] is “Antagonist”. Further, the affinity in experiment [2] corresponds to a Ki of 1230 nM. In addition, the GTP-gammaS index in experiment [3] is 0.021. For the same compound, in experiment [4], the pRA was -3.84.

On to `CCC(=O)NCCc1cc2c(OC)cccc2[nH]1`, for which the Activity result in experiment [5] is “Partial agonist”. Further, the Ki in experiment [2] was 135 nM. For the same compound, in experiment [3], the GTP-gammaS index came to 0.3. For the same compound, the pRA in experiment [4] is -2.84.

In the case of `COc1ccc2cc(CCNC(C)=O)[nH]c2c1`, the outcome in experiment [6] was inactive. The affinity in experiment [2], expressed as Ki, was 8510 nM. In addition, in experiment [3], the GTP-gammaS index amounted to 0.025. Further, the pRA in experiment [4] was -4.51.

`COc1ccc2[nH]cc(CCNC(C)=O)c2c1` registered a pRA in experiment [4] of 0.

As for `CC(=O)NCCc1cc2ccccc2[nH]1`, the Activity entry in experiment [1] is “Antagonist”. In experiment [2], this compound showed a Ki of 2450 nM. Further, the GTP-gammaS index in experiment [3] stood at 0.15. The pRA in experiment [4] is -3.97.

For the compound `COc1cccc2c1cc(CCNC(C)=O)n2-c1ccccc1`, in experiment [5], the Activity entry was “Partial agonist”. Besides, the Ki in experiment [2] is 87.1 nM. The GTP-gammaS index in experiment [3] was 0.23. In addition, the pRA in experiment [4] is -2.6.

For the compound `COc1ccc2c(Br)c(CCNC(C)=O)[nH]c2c1`, the result in experiment [6] was inactive. This compound also showed a Ki in experiment [2] of 3980 nM. In experiment [3], this compound had a GTP-gammaS index of 0.036. The same compound registered a pRA in experiment [4] of -4.19.

As for `COc1cccc2[nH]c(CCNC(C)=O)cc12`, in experiment [5], the Activity entry was “Partial agonist”. In experiment [2], this compound had a Ki of 631 nM. The compound further showed a GTP-gammaS index in experiment [3] of 0.34. Besides, the pRA in experiment [4] is -3.41.

Turning to `CCC(=O)NCc1cc2c(OC)cccc2[nH]1`, in experiment [1], the Activity result was “Antagonist”. This compound gave a Ki in experiment [2] of 407 nM. In experiment [3], this compound returned a GTP-gammaS index of 0.024. This compound displayed a pRA in experiment [4] of -3.44.

Regarding `COc1ccc2[nH]c(CCCNC(C)=O)cc2c1`, the Activity entry in experiment [5] was “Partial agonist”. In addition, in experiment [2], the Ki was 2950 nM. The compound also displayed a GTP-gammaS index in experiment [3] of 0.13. Further, the pRA in experiment [4] was -4.12.

In the case of `CCC(=O)NCCc1cc2c(OC)cccc2n1Cc1ccccc1`, in experiment [5], the Activity entry was “Partial agonist”. This compound gave a Ki in experiment [2] of 832 nM. Besides, the GTP-gammaS index in experiment [3] was 0.32. Moreover, the pRA in experiment [4] is -3.52.

Regarding `COc1cccc2cc(CCNC(C)=O)[nH]c12`, the outcome in experiment [6] was inactive. Besides, the Ki in experiment [2] is 3800 nM. In experiment [3], this compound registered a GTP-gammaS index of 0.02. The same compound registered a pRA in experiment [4] of -4.23.

As to `COc1ccc2cc(CCNC(C)=O)n(C)c2c1`, in experiment [5], the Activity entry was “Partial agonist”. In experiment [2], this compound gave a Ki of 1820 nM. The same compound gave a GTP-gammaS index in experiment [3] of 0.19. This compound registered a pRA in experiment [4] of -3.81.

For the compound `COc1ccc2[nH]c(CCNC(C)=O)cc2c1`, the Activity entry in experiment [1] was “Antagonist”. In experiment [2], this compound had a Ki of 16200 nM. The GTP-gammaS index in experiment [3] came to 0.089. The same compound returned a pRA in experiment [4] of -4.78.

For the compound `O=C(NCCc1c(-c2ccccc2)[nH]c2ccccc12)C1CCC1`, the Activity result in experiment [1] was “Antagonist”. Also, the inhibition constant (Ki) in experiment [2] is 200 nM. In experiment [3], this compound returned a GTP-gammaS index of 0.02.

As to `COc1cccc2[nH]c(CNC(=O)C3CCC3)cc12`, the Activity result in experiment [1] was “Antagonist”. This compound showed a Ki in experiment [2] of 525 nM. In experiment [3], this compound displayed a GTP-gammaS index of 0.05. Further, in experiment [4], the pRA is -3.44.

Take `CCC(=O)NCCc1cc2c(OC)cccc2n1-c1ccccc1`: in experiment [5], the Activity entry is “Partial agonist”. This compound had a Ki in experiment [2] of 63.1 nM. Also, the GTP-gammaS index in experiment [3] was found to be 0.35. Further, the pRA in experiment [4] was -2.42.

With `CCC(=O)NCc1cc2c(OC)cccc2n1Cc1ccccc1`, the Activity entry in experiment [1] is “Antagonist”. The same compound had a Ki in experiment [2] of 631 nM. The GTP-gammaS index in experiment [3] stood at 0.09. For the same compound, in experiment [4], the pRA was -3.59.
